Screening results from PubChem.
Kir21 block: inhibitors of mouse Kir2.1 inward-rectifier potassium channel; P35561; HEK293-Kir2.1, FluxOR thallium flux fluorescence; stronger effect = lower value; B-score at 10 µM; 0.85% of 310,000 active;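 active = fluorescence ratio B-score at or below minus 3 SD of library scores, with starting-brightness B-score within 2 SD, cut at about -4.2 in these data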;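 note: channel flux triggered by added potassium and thallium sulfate stimulus; B-score of peak minus minimum fluorescence over baseline after thallium stimulus; more negative B-score means stronger Kir2.1 block with less thallium influx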
Target sequence (P35561 whole entry, looked up): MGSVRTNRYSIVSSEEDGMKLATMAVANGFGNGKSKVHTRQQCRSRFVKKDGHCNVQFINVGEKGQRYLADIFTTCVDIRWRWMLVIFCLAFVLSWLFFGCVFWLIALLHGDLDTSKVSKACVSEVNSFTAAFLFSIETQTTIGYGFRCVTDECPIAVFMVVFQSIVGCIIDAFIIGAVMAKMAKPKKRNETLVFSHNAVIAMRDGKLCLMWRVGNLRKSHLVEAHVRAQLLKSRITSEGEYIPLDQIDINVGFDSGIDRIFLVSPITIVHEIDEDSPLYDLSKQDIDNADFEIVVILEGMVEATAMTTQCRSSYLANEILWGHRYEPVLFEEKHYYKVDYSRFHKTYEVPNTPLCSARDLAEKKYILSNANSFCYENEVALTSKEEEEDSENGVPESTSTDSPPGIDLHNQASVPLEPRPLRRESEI
KCNQ1 inh: inhibitors of human KCNQ1 potassium channel | B-score at 10 µM | 1.3% of 310,000 active | AID 2642 | CHO-K1 KCNQ1, FluxOR thallium flux fluorescence; stronger effect = higher value;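 active = compounds whose thallium flux B-score, printed positive for inhibition, exceeds three library SD while starting fluorescence stays within three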;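 note: channel opened by potassium depolarization with thallium stimulus after 20 min compound exposure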
KCNK9 inh: blocks the human KCNK9 two-pore domain potassium channel; B-score at 10 µM; HEK293 KCNK9, FluxOR thallium flux fluorescence; stronger effect = lower value; 1.2% of 310,000 active; AID 488922; Q9NPC2;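 active = ratio B-score over 3 SD below the library mean, with starting fluorescence within 5 SD of its mean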;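 note: negative B-score means less thallium flux so channel inhibition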
KCNK3 inh: human KCNK3 channel inhibition, primary screen. O14649. CHO-KCNK3 thallium flux, FluxOR fluorescence; stronger effect = lower value. AID 602410. 0.84% of 340,000 active. B-score at 10 µM;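 active = B-score under library mean minus 4 SD, starting fluorescence ratio at most library mean plus 5 SD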;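 note: more negative B-score means stronger inhibition of thallium flux through KCNK3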
KCNQ1 pot: potentiates or activates the human KCNQ1 potassium channel; P51787; CHO-K1 KCNQ1, thallium flux FluxOR fluorescence; stronger effect = higher value; B-score at 10 µM; 0.35% of 310,000 active; AID 2648;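 active = fluorescence ratio B-score, a plate-corrected score, at least three library SD, with initial intensity B-score within 5 SD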
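Assay system: CHO-K1 cells stably expressing KCNQ1; Medium: assay buffer with matched DMSO; Also added: K+/Tl+ depolarizing stimulus; Dosing: single dose; Timing: dye 90 min, compound 20 min, room temperature; Measured by: kinetic FluxOR thallium fluorescence, 10-s 1-Hz baseline, 110-s post-stimulus read; Read-out: peak-minus-minimum fluorescence over initial fluorescence, negative-control normalized, B-scored.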
hERG protect: shields human hERG channel from block by proarrhythmic agents; Q12809; CHO-hERG, FluxOR thallium flux, dofetilide IC70 present; activation (rescue from dofetilide block), less the hit threshold, % at 10 µM; 0.51% of 310,000 active; AID 1511;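 active = activation above the mean of controls blocked by dofetilide plus 5 SD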;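 note: thallium influx through hERG after potassium depolarization seen as dye fluorescence rise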
The depositor's hits bear a star. Sampled rows, rich in hits. Any-hit rate of the full collection: about 3.7%.

What do the screens show for `Cc1cccc(NC(=O)c2ccccc2OCC(=O)c2ccccc2)c1`?
Kir21 block: -1.1; KCNQ1 inh: inactive; KCNK9 inh: inactive; KCNK3 inh: inactive; KCNQ1 pot: inactive; hERG protect: -12

What do the screens show for `Brc1ccc(CNCc2cccs2)cc1`?
Kir21 block: 0.86; KCNQ1 inh: inactive; KCNK9 inh: inactive; KCNK3 inh: inactive; KCNQ1 pot: inactive; hERG protect: -3

What do the screens show for `O=C(Nc1nccs1)c1c(O)c2cccc3c2n(c1=O)CCC3`?
Kir21 block: -0.84; KCNQ1 inh: 6*; KCNK9 inh: inactive; KCNQ1 pot: inactive; hERG protect: -4

How did O=C(c1ccc(Cl)cc1)N1CCN=C1c1ccccc1 do in these assays?
Kir21 block: -4.5*; KCNQ1 inh: inactive; KCNK9 inh: inactive; KCNK3 inh: inactive; KCNQ1 pot: inactive; hERG protect: -10

What do the screens show for `Oc1ccc(Cl)cc1C1=NNC(c2cccs2)C1` (stereo unspecified)?
Kir21 block: -0.87; KCNQ1 inh: inactive; KCNK9 inh: inactive; KCNK3 inh: inactive; KCNQ1 pot: 20*; hERG protect: 6.2*

How did Cc1cccc(N2C(=O)N3[C@H]4c5ccccc5OC[C@@H]4[C@@H](c4ccccc4)[C@@]3(C)C2=O)c1 do in these assays?
KCNK3 inh: inactive

Results for CC(=O)C1=C(O)C(=O)N(c2ccc(O)cc2)C1c1ccc(Cl)cc1 (stereo unspecified) ?
Kir21 block: -0.25; KCNQ1 inh: inactive; KCNK9 inh: inactive; KCNK3 inh: inactive; KCNQ1 pot: inactive; hERG protect: 2

What do the screens show for `COC(=O)C1=NN(C(=O)c2ccc(Cl)cc2)C(O)(c2ccccc2)C1` (stereo unspecified)?
Kir21 block: -0.5; KCNQ1 inh: inactive; KCNK9 inh: inactive; KCNK3 inh: inactive; KCNQ1 pot: 39*; hERG protect: 38*

How did CN(c1ccc(OCc2nnc(-c3ccccc3)o2)cc1)S(=O)(=O)c1ccccc1 do in these assays?
Kir21 block: 0.82; KCNQ1 inh: inactive; KCNK9 inh: inactive; KCNK3 inh: inactive; KCNQ1 pot: inactive; hERG protect: -7

What do the screens show for `Cc1nc(NCc2cccnc2)c2c3c(sc2n1)CC(C)CC3` (stereo unspecified)?
Kir21 block: -0.41; KCNQ1 inh: inactive; KCNK9 inh: inactive; KCNK3 inh: inactive; KCNQ1 pot: 38*; hERG protect: 52*

How did CN(C)c1ccc2c(c1)OC(N)=C(C#N)C2c1cccc(F)c1 (stereo unspecified) do in these assays?
Kir21 block: -0.41; KCNQ1 inh: inactive; KCNK9 inh: -6.8*; KCNK3 inh: -11*; KCNQ1 pot: inactive; hERG protect: -21

How did CCCCNCCOCCOc1ccccc1-c1ccccc1 do in these assays?
Kir21 block: -10*; KCNQ1 inh: inactive; KCNK9 inh: inactive; KCNK3 inh: inactive; KCNQ1 pot: inactive; hERG protect: -3

How did CC(=O)NC(=S)NNC(=O)COc1ccc(Br)cc1 do in these assays?
KCNK3 inh: inactive

Results for Cc1ccc(CNc2nc(C)cs2)cc1 ?
Kir21 block: -1.4; KCNQ1 inh: inactive; KCNK9 inh: inactive; KCNK3 inh: inactive; KCNQ1 pot: inactive; hERG protect: -6

What do the screens show for `CCN1CCN(C(=O)C(=O)c2cn(CC(=O)N3CCCC3)c3ccccc23)CC1`?
Kir21 block: 0; KCNQ1 inh: inactive; KCNK9 inh: inactive; KCNK3 inh: inactive; KCNQ1 pot: inactive; hERG protect: -7

Results for Cc1ccc(NC(=S)N2CCC(NC(=O)c3ccco3)CC2)cc1C ?
Kir21 block: 0.13; KCNQ1 inh: inactive; KCNK9 inh: inactive; KCNK3 inh: inactive; KCNQ1 pot: inactive; hERG protect: -8

How did O=C(NC1CCCCC1)C(c1ccccc1)N1CCCC1 (stereo unspecified) do in these assays?
Kir21 block: 0.06; KCNQ1 inh: inactive; KCNK9 inh: inactive; KCNK3 inh: inactive; KCNQ1 pot: inactive; hERG protect: -5

Results for COc1ccc(C2N=C(c3ccccc3)C(C)(C)N2O)cc1 (stereo unspecified) ?
Kir21 block: 1; KCNQ1 inh: inactive; KCNK9 inh: inactive; KCNK3 inh: inactive; KCNQ1 pot: inactive; hERG protect: 5.9*

What do the screens show for `C=CCNC(N)=S`?
Kir21 block: -0.05; KCNQ1 inh: inactive; KCNK9 inh: inactive; KCNK3 inh: inactive; KCNQ1 pot: inactive; hERG protect: -7

What do the screens show for `CN(CC(=O)Nc1cccc(F)c1)CC(=O)Nc1cccc(S(=O)(=O)N(C)c2ccccc2)c1`?
KCNK3 inh: -9.3*

Results for COc1ccccc1C1c2ccc3ccccc3c2Oc2ncn(CCN(C)C)c(=N)c21 (stereo unspecified) ?
Kir21 block: -5.2*; KCNQ1 inh: inactive; KCNK9 inh: inactive; KCNK3 inh: inactive; KCNQ1 pot: inactive; hERG protect: -13

What do the screens show for `NC1=NC(c2ccc(F)cc2)n2c(nc3ccccc32)N1` (stereo unspecified)?
Kir21 block: -1.6; KCNQ1 inh: inactive; KCNK9 inh: inactive; KCNK3 inh: inactive; KCNQ1 pot: inactive; hERG protect: -8

What do the screens show for `CCOc1cc(C)c(-c2onc(C(F)(F)F)c2-c2csc(C)n2)c(O)c1`?
Kir21 block: -0.57; KCNQ1 inh: 8*; KCNK9 inh: inactive; KCNK3 inh: inactive; KCNQ1 pot: inactive; hERG protect: -18

How did O=[N+]([O-])c1ccc(NC(=S)N2CCc3ccccc32)cc1 do in these assays?
Kir21 block: -0.58; KCNQ1 inh: 9*; KCNK9 inh: inactive; KCNK3 inh: inactive; KCNQ1 pot: inactive; hERG protect: -10

How did COc1cccc(CN(C(=O)Cc2c[nH]c3ccccc23)C(C(=O)NC2CCCCC2)c2cccs2)c1 (stereo unspecified) do in these assays?
Kir21 block: -1.6; KCNQ1 inh: 7*; KCNK9 inh: inactive; KCNK3 inh: inactive; KCNQ1 pot: inactive; hERG protect: -14

How did Cc1cc(-c2cc(-c3ccc(Cl)cc3)nc(N)c2C#N)co1 do in these assays?
Kir21 block: -4.9*; KCNQ1 inh: inactive; KCNK9 inh: inactive; KCNK3 inh: inactive; KCNQ1 pot: inactive; hERG protect: -15

Results for CCc1ccc(NC(=O)C(=O)NNC(=O)c2cccc(OC)c2)cc1 ?
Kir21 block: 1.5; KCNQ1 inh: inactive; KCNK9 inh: inactive; KCNK3 inh: inactive; KCNQ1 pot: 76*; hERG protect: 38*
